Assay results published in ChEMBL document CHEMBL4619820, “Development of Novel AKR1C3 Inhibitors as New Potential Treatment for Castration-Resistant Prostate Cancer” (J Med Chem, 2020).
The source made the active and inactive calls. No cut-off for these calls is given here.

Columns and labels:
CWR22R [1] = assay: Inhibition of pregnenolone-induced cell cell cycle changes in human 22Rv1 cells assessed as reduction in S phase accumulation at 10 uM pre-incubated for 2 hrs before pregnenolone stimulation for 24 hrs by propidium iodide staining based flow cytometry; type: functional
How it was run: (§1)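 Cell cycle in 22Rv1: 2 h pretreatment with or without 10 μM inhibitor, then 24 h with 20 nM pregnenolone; G0/G1, S and G2/M fractions determined by flow cytometry.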

CWR22R [2] = assay: Inhibition of pregnenolone-induced cell cell cycle changes in human 22Rv1 cells assessed as increase in G0/GG1 phase accumulation at 10 uM pre-incubated for 2 hrs before pregnenolone stimulation for 24 hrs by propidium iodide staining based flow cytometry; type: functional; how it was run: as §1
CWR22R [3] = assay: Effect on steroid 5alpha-reductase in human 22Rv1 cells assessed as effect on metabolism of 4AD into testosterone at 10 to 20 uM pre-incubated for 2 hrs before 4AD addition for 24 hrs by EIA; type: cell-based
How it was run: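 22Rv1 cells pretreated 2 h with or without 2 μM finasteride and/or inhibitor, then cultured 24 h with 100 nM 4AD; testosterone in cell extracts quantified by EIA and expressed as percent of finasteride-free control.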

[4] = target: T1, Aldo-keto reductase family 1 member C3 (Homo sapiens) (UniProt P42330); assay: Inhibition of AKR1C3 in human 22Rv1 cells assessed as as reduction in AR nuclear translocation at 10 pre-incubated for 2 hrs before 4AD addition for 24 hrs by Western blot analysis; type: cell-based; details: CWR22R
T1 sequence (whole entry): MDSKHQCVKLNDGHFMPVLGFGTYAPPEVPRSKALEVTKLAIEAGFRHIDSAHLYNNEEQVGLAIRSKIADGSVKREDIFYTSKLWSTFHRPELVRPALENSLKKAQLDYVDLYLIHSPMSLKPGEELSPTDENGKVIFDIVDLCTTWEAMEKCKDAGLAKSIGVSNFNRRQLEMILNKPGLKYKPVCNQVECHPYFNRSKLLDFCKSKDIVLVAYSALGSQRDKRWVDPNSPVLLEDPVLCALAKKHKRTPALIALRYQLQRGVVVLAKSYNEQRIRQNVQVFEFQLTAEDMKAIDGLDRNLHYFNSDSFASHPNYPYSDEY
How it was run: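 22Rv1 cells pretreated 2 h with or without 10 μM inhibitor, then exposed 24 h to 10 nM 4AD; nuclear AR measured by Western blot of cell extracts, normalized to Lamin A+C, as percent of control.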

[5] = target: T1, Aldo-keto reductase family 1 member C3 (Homo sapiens); assay: Inhibition of AKR1C3 in human 22Rv1 cells assessed as as reduction in TMPRSS2 mRNA expression at 10 to 20 uM pre-incubated for 2 hrs before pregnenolone stimulation for 24 hrs by RT-qPCR analysis; type: cell-based; details: CWR22R
How it was run: (§2)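 22Rv1 cells pretreated 2 h with test agents, then stimulated 24 h with 20 nM pregnenolone; AR, TMPRSS2 and PSA mRNA measured by RT-qPCR, given as ratio to pregnenolone-free control.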

[6] = target: T1, Aldo-keto reductase family 1 member C3 (Homo sapiens); assay: Inhibition of AKR1C3 in human 22Rv1 cells assessed as as reduction in PSA mRNA expression at 10 to 20 uM pre-incubated for 2 hrs before pregnenolone stimulation for 24 hrs by RT-qPCR analysis; type: cell-based; details: CWR22R; how it was run: as §2
PC-3 [7] = assay: Inhibition of cell proliferation of human PC3 cells at 10 to 20 uM incubated for 72 hrs by alamar blue assay; type: functional, cell-based
How it was run: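 PC3 cells (AKR1C3-positive, AR-negative) grown 72 h with or without inhibitor; growth curves of viable cell number compared with inhibitor-free cells.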

CWR22R [8] = assay: Induction of apoptosis in human 22Rv1 cells assessed as increase in DNA fragmentation at 10 uM pre-incubated for 2 hrs before addition of pregnenolone for 24 hrs by ethidium bromide staining based DNA agarose gel electrophores method; type: functional, cell-based
[9] = target: T1, Aldo-keto reductase family 1 member C3 (Homo sapiens); assay: Inhibition of AKR1C3 in human 22Rv1 cells assessed as potentiation of enzalutamide-induced apoptosis by measuring increase in DNA fragmentation at 10 uM pre-incubated for 2 hrs before addition of pregnenolone for 24 hrs by ethidium bromide staining based DNA agarose gel electrophores method; type: cell-based; details: CWR22R
[10] = target: T1, Aldo-keto reductase family 1 member C3 (Homo sapiens); assay: Inhibition of AKR1C3 in human 22Rv1 cells assessed as potentiation of enzalutamide-induced apoptosis by measuring increase in cleaved caspase-3 level at 10 uM pre-incubated for 2 hrs before addition of pregnenolone for 24 hrs by Western blot analysis; type: cell-based; details: CWR22R
How it was run: (§3)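 Apoptotic markers in 22Rv1: 2 h pretreatment with or without 10 μM inhibitor and/or 50 μM enzalutamide, then 24 h 20 nM pregnenolone; Bax/Bcl-2 ratio as percent of control; cleaved caspase-3 also by immunofluorescence with DAPI.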

[11] = target: T1, Aldo-keto reductase family 1 member C3 (Homo sapiens); assay: Inhibition of AKR1C3 in human 22Rv1 cells assessed as potentiation of enzalutamide-induced apoptosis by measuring increase in cleaved PARP level at 10 uM pre-incubated for 2 hrs before addition of pregnenolone for 24 hrs by Western blot analysis; type: cell-based; details: CWR22R; how it was run: as §3
[12] = target: T1, Aldo-keto reductase family 1 member C3 (Homo sapiens); assay: Inhibition of AKR1C3 in human 22Rv1 cells assessed as potentiation of enzalutamide-induced apoptosis by measuring reduction in BCl2 level at 10 uM pre-incubated for 2 hrs before addition of pregnenolone for 24 hrs by Western blot analysis; type: cell-based; details: CWR22R; how it was run: as §3
[13] = target: T1, Aldo-keto reductase family 1 member C3 (Homo sapiens); assay: Inhibition of AKR1C3 in human 22Rv1 cells assessed as potentiation of abiraterone-induced apoptosis by measuring reduction in BCl2 level at 10 uM pre-incubated for 2 hrs before addition of pregnenolone for 24 hrs by Western blot analysis; type: cell-based; details: CWR22R
[14] = target: T1, Aldo-keto reductase family 1 member C3 (Homo sapiens); assay: Inhibition of AKR1C3 in human 22Rv1 cells assessed as potentiation of abiraterone-induced apoptosis by measuring increase in cleaved PARP level at 10 uM pre-incubated for 2 hrs before addition of pregnenolone for 24 hrs by Western blot analysis; type: cell-based; details: CWR22R
[15] = target: T1, Aldo-keto reductase family 1 member C3 (Homo sapiens); assay: Inhibition of AKR1C3 in human 22Rv1 cells assessed as potentiation of abiraterone-induced apoptosis by measuring increase in cleaved caspase-3 level at 10 uM pre-incubated for 2 hrs before addition of pregnenolone for 24 hrs by Western blot analysis; type: cell-based; details: CWR22R
[16] = target: T1, Aldo-keto reductase family 1 member C3 (Homo sapiens); assay: Inhibition of AKR1C3 in human 22Rv1 cells assessed as potentiation of abiraterone-induced apoptosis by measuring increase in Bax level at 10 uM pre-incubated for 2 hrs before addition of pregnenolone for 24 hrs by Western blot analysis; type: cell-based; details: CWR22R
[17] = target: T1, Aldo-keto reductase family 1 member C3 (Homo sapiens); assay: Inhibition of AKR1C3 in human 22Rv1 cells assessed as potentiation of abiraterone-induced apoptosis by measuring increase in DNA fragmentation at 10 uM pre-incubated for 2 hrs before addition of pregnenolone for 24 hrs by ethidium bromide staining based DNA agarose gel electrophores method; type: cell-based; details: CWR22R
[18] = target: T1, Aldo-keto reductase family 1 member C3 (Homo sapiens); assay: Inhibition of AKR1C3 in human 22Rv1 cells assessed as induction of ROS generation at 10 uM by DCFH-DA dye based flow cytometric analysis; type: cell-based; details: CWR22R
How it was run: (§4)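 22Rv1 cells exposed 3 h to 10 μM inhibitor and/or abiraterone, or 50 μM enzalutamide; intracellular ROS by flow cytometry as DCF-positive cells, percent of vehicle control.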

[19] = target: T1, Aldo-keto reductase family 1 member C3 (Homo sapiens); assay: Inhibition of AKR1C3 in human 22Rv1 cells assessed as potentiation of abiraterone-induced of ROS generation at 10 uM by DCFH-DA dye based flow cytometric analysis; type: cell-based; details: CWR22R; how it was run: as §4
[20] = target: T1, Aldo-keto reductase family 1 member C3 (Homo sapiens); assay: Inhibition of AKR1C3 in human 22Rv1 cells assessed as potentiation of enzalutamide-induced of ROS generation at 10 uM by DCFH-DA dye based flow cytometric analysis; type: cell-based; details: CWR22R; how it was run: as §4
PC-3 [21] = details: Homo sapiens, at 10 µM

SMILES: Cc1ccc(NC(=O)c2cc3cccc(O)c3oc2=N)cc1
- inhibition (CWR22R [1]): Active
- inhibition (CWR22R [2]): Active
- Activity (CWR22R [3]): inactive
- inhibition [4]: Active
- inhibition [5]: Active
- inhibition [6]: Active
- inhibition (PC-3 [7]): Active
- Activity (CWR22R [8]): Active
- inhibition [9]: Active
- inhibition [10]: Active
- inhibition [11]: Active
- inhibition [12]: Active
- inhibition [13]: Active
- inhibition [14]: Active
- inhibition [15]: Active
- inhibition [16]: Active
- inhibition [17]: Active
- inhibition [18]: Active
- inhibition [19]: Active
- inhibition [20]: Active
- inhibition (PC-3 [21]): Active

SMILES: N=c1oc2c(O)cccc2cc1C(=O)Nc1ccc(F)cc1
- inhibition (CWR22R [1]): Active
- inhibition (CWR22R [2]): Active
- Activity (CWR22R [3]): inactive
- inhibition [4]: Active
- inhibition [5]: Active
- inhibition [6]: Active
- inhibition (PC-3 [7]): Active
- Activity (CWR22R [8]): Active
- inhibition [9]: Active
- inhibition [10]: Active
- inhibition [11]: Active
- inhibition [12]: Active
- inhibition [13]: Active
- inhibition [14]: Active
- inhibition [15]: Active
- inhibition [16]: Active
- inhibition [17]: Active
- inhibition [18]: Active
- inhibition [19]: Active
- inhibition [20]: Active
- inhibition (PC-3 [21]): Active
